In ChEMBL document CHEMBL3120085 (J Med Chem, 2014):

Legend:
[1] = Apparent passive permeability from apical to basolateral side in dog RRCK cells; type: ADME, cell-based, Canis lupus familiaris, MDCKII-LE; conditions: MDCK
How it was run: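 Passive A→B permeability measured across RRCK cells, a low-transporter line isolated from MDCK cells.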

[2] = Ratio of unbound drug level in brain homogenate to plasma in rat at 1 mg/kg, sc; type: ADME, organism-based; set-up: dose 1 mg/kg, route subcutaneous
[3] = Oral bioavailability in rat at 5 mg/kg; type: ADME, organism-based; conditions: in vivo
How it was run: (§1)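 F from mean AUC0−∞ after single doses: rat 1 mg/kg iv and 5 mg/kg po (n = 3/dose, or iv n = 2); monkey 1 mg/kg iv and 30 mg/kg po, n = 2/dose.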

[4] = Oral bioavailability in monkey at 30 mg/kg; type: ADME, organism-based, Macaca mulatta; conditions: rhesus monkey, in vivo; how it was run: as §1
[5] = Volume of distribution at steady state in rat; type: ADME, organism-based; conditions: in vivo, read-out: Vdss
[6] = Volume of distribution at steady state in monkey; type: ADME, organism-based, Macaca mulatta; conditions: rhesus monkey, in vivo; read-out: Vdss
[7] = Ratio of unbound drug level in brain homogenate to plasma in rat at 1 mg/kg, sc after 4 hrs; type: ADME, organism-based; set-up: dose 1 mg/kg, route subcutaneous
How it was run: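 Rat neuropharmacokinetic study, single 1 mg/kg sc dose, n = 2 per time point. Ratio derived from AUC0−4 of unbound brain versus unbound plasma concentration. Unbound concentrations were corrected using the unbound fraction measured in brain homogenate and in plasma.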

C[C@@H]1CCCN1C(=O)c1nn(C)c2nc(OCc3ccccn3)ccc12 gave a Papp A→B [1] of 21 ×10⁻⁶ cm/s, a Kp uu [2] of 1.01 and a bioavailability [3] of 0.4%.
Compound Cc1ccncc1-c1nn(C2CC2)c2nc(OCc3ccccn3)cnc12 has a Papp A→B [1] of 19.6 ×10⁻⁶ cm/s.
In the case of Cc1ccncc1-c1nn(C)c2nc(OCc3ccccn3)cnc12, the Papp A→B [1] is reported as 21 ×10⁻⁶ cm/s, the bioavailability [4] is reported as 67% and the bioavailability [3] is reported as 28%. For the same compound, the Vd [5] was 1.3 L/kg, the Vd [6] was 0.69 L/kg and the Kp uu at 4 h [7] was 2.
With Cn1nc(-c2cccnc2)c2ccc(OCc3ccccn3)nc21 the Papp A→B [1] was 24.4 ×10⁻⁶ cm/s.
For CCN(CC)C(=O)c1nn(C)c2nc(OCc3ccccn3)cnc12, the Papp A→B [1] was 31.5 ×10⁻⁶ cm/s, the Kp uu [2] was 0.51 and the bioavailability [3] was 35%.
For Cc1c(-c2nn(C)c3nc(OCc4ccccn4)cnc23)cnn1C, the Papp A→B [1] was 14.4 ×10⁻⁶ cm/s.
Work on Cn1nc(-c2ccccc2)c2ccc(OCc3ccccn3)nc21 yielded a Papp A→B [1] of 0.78 ×10⁻⁶ cm/s.
With Cn1nc(-c2ncccc2OC(F)F)c2ncc(OCc3ccccn3)nc21 the Papp A→B [1] was 28.7 ×10⁻⁶ cm/s.
Compound Cc1ccnnc1-c1nn(C)c2nc(OCc3ccccn3)cnc12 has a Papp A→B [1] of 21.5 ×10⁻⁶ cm/s.
With Cn1nc(-c2ccccn2)c2ccc(OCc3ccccn3)nc21 the Papp A→B [1] was 11.7 ×10⁻⁶ cm/s.
Cn1nc(-c2cccnc2)c2ncc(OCc3ccccn3)nc21 showed a Papp A→B [1] of 22.5 ×10⁻⁶ cm/s.
Cn1nc(-c2cnccc2C(F)(F)F)c2ncc(OCc3ccccn3)nc21 showed a Papp A→B [1] of 21.4 ×10⁻⁶ cm/s.
Work on Cc1c(Cl)cncc1-c1nn(C)c2nc(OCc3ccccn3)cnc12 yielded a Papp A→B [1] of 14.1 ×10⁻⁶ cm/s.
In the case of CCC(C)NC(=O)c1nn(C)c2nc(OCc3cccc(C)n3)ccc12 (stereo not given), the Papp A→B [1] is reported as 19.8 ×10⁻⁶ cm/s.
CCn1nc(-c2cnccc2C)c2ncc(OCc3ccccn3)nc21 showed a Papp A→B [1] of 13.8 ×10⁻⁶ cm/s.
In the case of Cc1cccnc1-c1nn(C)c2nc(OCc3ccccn3)cnc12, the Papp A→B [1] is reported as 28.5 ×10⁻⁶ cm/s.
